In one experiment the test system is BXPC-3. Put plainly: Growth inhibition of human BxPC3 cells. Type of experiment: functional. The essentials:
(§1)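 Human cancer cell line panel: pancreas (BXPC-3), breast (MCF-7), CNS (SF-268), non-small-cell lung (NCI-H460), colon (KM20L2) and prostate (DU-145). Growth inhibition is reported as GI50 in µg/mL.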

The next experiment relates to Streptococcus pneumoniae. Put plainly: Antimicrobial activity against Streptococcus pneumoniae up to 64 ug/mL by broth microdilution susceptibility assay. It is filed as functional, organism-based. A general note: Broth dilution looks for growth in wells or tubes with falling amounts of substance.
The test system of another experiment is Enterococcus faecalis. As to the kind of experiment: Antimicrobial activity against Enterococcus faecalis up to 64 ug/mL by broth microdilution susceptibility assay. Type of experiment: functional, organism-based.
In another experiment the test system is SF-268. As to the kind of experiment: Growth inhibition of human SF268 cells. It is filed as functional. The essentials: as §1
The subject of the next experiment is Escherichia coli. Put plainly: Antimicrobial activity against Escherichia coli up to 64 ug/mL by broth microdilution susceptibility assay. Type of experiment: functional, organism-based.
Another experiment has as its system NCI-H460. As to the kind of experiment: Growth inhibition of human NCI-H460 cells. It is filed as functional. The procedure, abridged:
as §1

A further experiment concerns Staphylococcus aureus. As to the kind of experiment: Antimicrobial activity against Staphylococcus aureus up to 64 ug/mL by broth microdilution susceptibility assay. Type of experiment: functional, organism-based.
For the next experiment, the system named is Cryptococcus neoformans. As to the kind of experiment: Antimicrobial activity against Cryptococcus neoformans up to 64 ug/mL by broth microdilution susceptibility assay. It is filed as functional, organism-based.
For another experiment, the system named is Candida albicans. Put plainly: Antimicrobial activity against Candida albicans up to 64 ug/mL by broth microdilution susceptibility assay. Type of experiment: functional, organism-based.
In a further experiment the test system is Neisseria gonorrhoeae. As to the kind of experiment: Antimicrobial activity against Neisseria gonorrhoeae up to 64 ug/mL by broth microdilution susceptibility assay. Type of experiment: functional, organism-based.
A further experiment deals with MCF7. Put plainly: Growth inhibition of human MCF7 cells. It is filed as functional. The procedure, abridged:
as §1

A further experiment concerns KM-20L2. Put plainly: Growth inhibition of human KM20L2 cells. Type of experiment: functional. The essentials: as §1
A further experiment deals with DU-145. Put plainly: Growth inhibition of human DU145 cells. Type of experiment: functional. The essentials:
as §1

Experiment [1] relates to Stenotrophomonas maltophilia. As to the kind of experiment: Antimicrobial activity against Stenotrophomonas maltophilia up to 64 ug/mL by broth microdilution susceptibility assay. Type of experiment: functional, organism-based.
A further experiment relates to Micrococcus luteus. Put plainly: Antimicrobial activity against Micrococcus luteus up to 64 ug/mL by broth microdilution susceptibility assay. It is filed as functional, organism-based.
Another experiment concerns Enterobacter cloacae. As to the kind of experiment: Antimicrobial activity against Enterobacter cloacae up to 64 ug/mL by broth microdilution susceptibility assay. It is filed as functional, organism-based.

Each structure is given as a SMILES string. Values after ≈ are worked out from the molar mass of the structure shown. Active and inactive are the calls of the source. The rule behind the calls is not given here.

Regarding `CC(C)Cc1ncc(-c2c[nH]c3ccccc23)o1` [LABRADORIN 1], the GI50 was 6.2 µg/mL (≈ 25.8 µM) with BXPC-3; 5.1 µg/mL (≈ 21.2 µM) in the experiment on SF-268; 9.8 µg/mL (≈ 40.8 µM) with NCI-H460; 3.9 µg/mL (≈ 16.2 µM) in the experiment on MCF7; 3.5 µg/mL (≈ 14.6 µM) in the experiment on KM-20L2; 4 µg/mL (≈ 16.6 µM) in the experiment with DU-145. The outcome in the experiment on Streptococcus pneumoniae, in the experiment on Enterococcus faecalis, in the experiment on Escherichia coli, in the experiment with Staphylococcus aureus, in the experiment with Cryptococcus neoformans and with Candida albicans was inactive. Also, the outcome (in the experiment on Neisseria gonorrhoeae; in experiment [1]; with Micrococcus luteus; in the experiment on Enterobacter cloacae) was inactive.
In the case of `CCCCCc1ncc(-c2c[nH]c3ccccc23)o1` [LABRADORIN 2], the 50% growth inhibitory concentration (GI50) is 9.6 µg/mL (≈ 37.7 µM) in the experiment with BXPC-3; 58.8 µg/mL (≈ 231 µM) in the experiment with SF-268; 9.6 µg/mL (≈ 37.7 µM) with NCI-H460; 27.4 µg/mL (≈ 108 µM) in the experiment with MCF7; 9.7 µg/mL (≈ 38.1 µM) in the experiment on KM-20L2; 11.4 µg/mL (≈ 44.8 µM) with DU-145. Moreover, the result in the experiment with Streptococcus pneumoniae, with Enterococcus faecalis, in the experiment on Escherichia coli, in the experiment on Staphylococcus aureus, in the experiment on Cryptococcus neoformans and with Candida albicans was inactive. The outcome (in the experiment with Neisseria gonorrhoeae; in [1]; with Micrococcus luteus; with Enterobacter cloacae) was inactive.

The GI50 is the concentration at which growth is held to half of that of the control. The low end stands for more potent growth inhibition, the high end for less potent growth inhibition.

These data come from ChEMBL document CHEMBL1150154, “Isolation of labradorins 1 and 2 from Pseudomonas syringae pv. coronafaciens” (2002).
